Only some compounds are listed: those with a hit (about 0.99% of all), similar ones and a draw of the others.
TLR9-MyD88 block: inhibitors of human TLR9-MyD88 binding | Q9NR96+Q99836 | CHO BLA complementation TLR9-MyD88, CCF4 FRET ratio | inhibition, % at 4.98 µM | 0.21% of 340,000 active | AID 504734;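 active = inhibition above the mean over all tested compounds plus 3 SD, cut at about 21% in these data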;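 also: 0% = DMSO only wells and 100% = clavulanate BLA inhibitor control wells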
TLR4-MyD88 BLA: blocks binding of human TLR4 to MyD88; O00206+Q99836; inhibition, % at 8.4 µM; 0.18% of 200,000 active; HeLa CL3-4 TLR4/MyD88 BLA complementation, FRET ratio; AID 861; in the data active = inhibition above about 25%;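 also: 0% = vehicle and 100% = reference inhibitor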
SKN-1 inh: inhibitors of C. elegans SKN-1; 0.49% of 360,000 active; inhibition, % at 21.8 µM; C. elegans VP596 Pgst-4::GFP/RFP ratio, acrylamide-induced, 24 h; AID 624304;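 active = interference check ratio from 0.5 to 1.5 plus GFP to RFP signal ratio inhibition reaching or exceeding a fixed threshold, cut at about 30% in these data, passing the limit was not always enough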
MT1-MMP act inh: inhibitors of human MT1-MMP activation | HT1080 RFP-PRO-GFP cells, GFP/RFP ratio fluorescence, overnight; percent of plate control window, DMSO zero | P50281 | AID 651647 | GFP/RFP ratio change, % at 20 µM | 0.061% of 360,000 active;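 active = GFP/RFP ratio change of at least 30% with cell ATP level not reduced by more than half and red fluorescence within 50% of control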
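Assay system: HT1080 cells carrying an RFP-PRO-GFP reporter | Dosing: Single dose of 20 µM compound, 1% DMSO final | Incubation: Cells overnight before dosing, compound overnight, 37 °C, 5% CO2 | Evaluation: GFP/RFP fluorescence ratio | Control set: DMSO and RFP-L50D-GFP cell wells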
NOD2 RIPK2 PPI: inhibitors of human NOD2-RIPK2 interaction; CHO BLA complementation NOD2-RIPK2, CCF4 ratio; inhibition, % at 4.98 µM; 0.38% of 360,000 active; AID 624267; in the data active = inhibition above about 21%;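 also: 0% = vehicle only and 100% = reference blocker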
* marks the source's active call; other numbers are inactive results; x = no result given.

SMILES | TLR9-MyD88 block | TLR4-MyD88 BLA | SKN-1 inh | MT1-MMP act inh | NOD2 RIPK2 PPI
COC(=O)CSc1nnc(SCc2ccc(OC)cc2)s1 | -10 | -7 | 39* | 2 | -7
O=C1c2ccc3c4c(ccc(c24)C(=O)N1c1ccc2ccccc2c1)CC3 | 0 | -5 | 35* | -2 | 7
Brc1ccc(-c2nc(-c3ccccc3)no2)o1 | 8 | -12 | 79* | -5 | -6
CC(C)(C)c1nn(-c2ccccc2)c2[nH]c(=O)c(C=O)cc12 | -4 | x | 13 | 3 | 3
COc1cccc(/C=C/C(=O)c2ccc(NC3=NCCCS3)cc2)c1 | -9 | 2 | 18 | 1 | -4
Cc1ccccc1NC(=O)Nc1nnc([C@@H]2C[C@H](O)[C@@H](CO)O2)s1 | x | x | -3 | 2 | -1
Clc1ccc2oc(SCc3cccnc3)nc2c1 | -6 | x | 41* | -4 | 2
O=c1[nH]c(SCc2ccccc2Cl)nc2[nH]ncc12 | -8 | 4 | -10 | -1 | -14
C=CCN1C(=O)CS/C1=C(\C#N)S(=O)(=O)c1ccc(C)cc1 | -4 | -7 | 34* | 38 | -10
CC1CCN(S(=O)(=O)c2ccc(C(=O)N3CCOCC3)cc2)CC1 | -11 | x | 39* | 1 | -3
COc1cc(C2Nc3cccc4cccc(c34)N2)ccc1OC(C)=O | 0 | 7 | -18 | 31* | -6
Cc1cc(OCCCCN2C(=O)NC(C)(C)C2=O)cc(C)c1Cl | -1 | -4 | 39* | 0 | 0
O=C(NCCc1ccccc1)c1ccc2c(c1)S(=O)(=O)c1cc(Cl)ccc1C2=O | -3 | x | 8 | 1 | -2
Cc1cccn2c(=O)c(C=Nc3ccccc3)c(NCc3ccco3)nc12 | -1 | 1 | 41* | -9 | -6
O=C(Nc1ccc(Br)cc1Cl)c1cnccn1 | 0 | -9 | 61* | -5 | -7
Cc1ccc(S(=O)(=O)NC(CC(C)C)C(=O)Oc2ccc3c4c(c(=O)oc3c2)CCC4)cc1 (stereo not drawn) | -6 | -6 | 4 | 0 | -6
CCCCC#Cc1ccc2c(c1)COc1c3ccccc3nn1-2 | 5 | x | 2 | 3 | -11
CCCCNC(=O)COC(=O)c1c2c(nc3ccccc13)CCC2 | 3 | x | 7 | -1 | 2
CN(C)S(=O)(=O)c1ccc(Cl)c(NC(=O)C2CCN(S(=O)(=O)c3cccs3)CC2)c1 | 3 | x | -7 | -1 | -1
NC(=O)c1ccc(Oc2ccc3c(c2)CCC3)c([N+](=O)[O-])c1 | 4 | x | 3 | -4 | -3
[O-]C1=N/[N+](=C/c2ccccc2)CC1 | -2 | x | 7 | 1 | -3
CC(C)Cn1c(N)c(C(=O)CSc2nnnn2C)c(=O)n(C)c1=O | -3 | 11 | 43* | 4 | 3
O=C(NCc1cccc(C(F)(F)F)c1)C1CCC(=O)N(C2CCCCCC2)C1 (stereo not drawn) | -1 | x | 0 | 5 | -6
Fc1cc(Cl)cc2ccc(-c3ccccc3)nc12 | x | x | 36* | 4 | -8
CCN1CCN(c2cc(C)c3cc(NC(=S)N4CCCCC4)ccc3n2)CC1 | -14 | -9 | 38* | 2 | 6
SMILES | TLR9-MyD88 block | TLR4-MyD88 BLA | SKN-1 inh | MT1-MMP act inh | NOD2 RIPK2 PPI
Brc1ccccc1/C=N/Nc1ccc2ccccc2n1 | -11 | -9 | 3 | 2 | -9
CC(C)(C)NC(=O)C1(N2C(=O)c3ccccc3C2=O)CCCC1 | 4 | x | -9 | -2 | 3
C[C@@H]1CCCCO[C@@H](CN(C)C(=O)CCCN(C)C)[C@@H](C)CN([C@H](C)CO)C(=O)c2cc(N(C)C)ccc2O1 | x | x | 1 | 1 | 0
COc1ccc(N(CC(=O)NC2CCCCC2)C(=O)CNC(=O)c2cccs2)cc1 | -2 | x | 41* | 0 | -13
O=C1c2ccccc2NC(c2ccc(F)cc2)N1Cc1ccccc1 (stereo not drawn) | -2 | x | -5 | 1 | 4
COc1ccccc1NC(=O)C1CCN(C(=O)C2CC(=O)N(c3ccc(C)cc3)C2)CC1 (stereo not drawn) | -11 | x | 5 | 1 | -8
O=S1(=O)CCN(Cc2cccnc2)CC1 | -4 | x | 14 | -8 | -2
FC(F)(F)c1cc(Cl)c2nc(-c3ccccc3)cn2c1 | -6 | -7 | 41* | 1 | -2
CCOC(=O)C[C@H]1c2ccccc2S(=O)(=O)N1c1cccc(OC)c1 | 5 | x | 7 | 4 | 0

Source: PubChem BioAssay
